# Assay outcomes: PubChem BioAssay, Johns Hopkins Ion Channel Center
# KCNQ1 inh – inhibitors of human KCNQ1 potassium channel. P51787. CHO-K1 KCNQ1, FluxOR thallium flux fluorescence; active compounds read high. B-score at 10 µM. 310,000 tested, 1.3% active;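 active means compounds whose thallium flux B-score, printed positive for inhibition, exceeds three library SD while starting fluorescence stays within three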;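 further: channel opened by potassium depolarization with thallium stimulus after 20 min compound exposure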
# KCNK3 block – human KCNK3 channel inhibition, primary screen. 340,000 tested, 0.84% active. B-score at 10 µM. AID 602410. CHO-KCNK3 thallium flux, FluxOR fluorescence; active compounds read low. O14649;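 active means B-score under library mean minus 4 SD, starting fluorescence ratio at most library mean plus 5 SD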;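 further: more negative B-score means stronger inhibition of thallium flux through KCNK3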
# hERG protect – compounds protecting human hERG from proarrhythmic drug block; CHO-hERG, FluxOR thallium flux, dofetilide IC70 present; activation (rescue from dofetilide block), less the hit threshold, % at 10 µM; 310,000 tested, 0.51% active; AID 1511;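 active means activation above the mean of controls blocked by dofetilide plus 5 SD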;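 further: thallium influx through hERG after potassium depolarization seen as dye fluorescence rise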
# KCNQ1 act – potentiates or activates the human KCNQ1 potassium channel | P51787 | B-score at 10 µM | AID 2648 | CHO-K1 KCNQ1, thallium flux FluxOR fluorescence; active compounds read high | 310,000 tested, 0.35% active;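 active means fluorescence ratio B-score, a plate-corrected score, at least three library SD, with initial intensity B-score within 5 SD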
#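 Material: CHO-K1 cells stably expressing KCNQ1. Medium: assay buffer for compound exposure, DMSO matched across wells. Reagent: K+/Tl+ depolarizing stimulus. Compound dosing: single-concentration screen. Times: 37 °C overnight plating, 90-min dark dye load, 20-min compound pretreatment. Technique: FluxOR Tl+ flux fluorescence.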
# KCNK9 block – human KCNK9 channel inhibition; Q9NPC2; HEK293 KCNK9, FluxOR thallium flux fluorescence; active compounds read low; B-score at 10 µM; 310,000 tested, 1.2% active; AID 488922;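 active means ratio B-score over 3 SD below the library mean, with starting fluorescence within 5 SD of its mean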;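 further: negative B-score means less thallium flux so channel inhibition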
# Numbers without * were called inactive; i = inactive; · = not tested or not shown. In the library only some 3.1% were active in any assay of this set; here they are far more common.
SMILES,KCNQ1 inh,KCNK3 block,hERG protect,KCNQ1 act,KCNK9 block
CC(NCc1ccc(OCC(N)=O)cc1)C12CC3CC(CC(C3)C1)C2 (stereo unspecified),i,i,-9,i,i
COc1ccc(-c2csc3ncnc(N4CCN(C(=O)c5ccco5)CC4)c23)cc1,i,i,-23,i,i
COC(=O)Nc1ccc2c(c1)N(C(=O)CCN(C)C)c1ccccc1CC2,i,i,-1,i,i
CN(C)c1ccc(C(c2nnnn2C(C)(C)C)N2CCN(C(=O)c3ccco3)CC2)cc1 (stereo unspecified),i,i,-14,i,i
CC(=O)Nc1ccc2c(c1)C(N1CC3CCC(CC3)C1)c1ccccc1-2 (stereo unspecified),·,-10*,·,·,·
S=c1sc2c(Cl)ncnc2n1-c1ccccc1,i,i,-19,8*,i
COc1ccc(CN(C)C(C)C(=O)Nc2ccc(S(=O)(=O)N3CCCCC3)cc2)cc1F (stereo unspecified),·,i,·,·,·
N#CC(c1ccc(F)cc1)c1ccc(C(=O)c2ccccc2)cc1 (stereo unspecified),i,i,-11,i,i
Cc1ccc(C)c(OCc2cc(C(=O)NC3CCOC(C)(C)C3)no2)c1 (stereo unspecified),i,i,-9,i,i
CCC(=O)Oc1ccc(C/C(=N\O)c2ccc(O)cc2O)o1,7*,i,-6,i,i
O=C(CSc1nc2ccccc2s1)N1N=C(c2cccs2)CC1c1ccc(F)cc1 (stereo unspecified),i,i,-10,i,-6.9*
COc1cccc(OC)c1C(=O)Nc1ccc2c(c1)CCCN2S(=O)(=O)c1ccc(C)cc1,i,i,-5,i,i
COc1ccc(-c2nn(-c3ccccc3)cc2/C=C/C(=O)N(C)CC(=O)Nc2cccc(F)c2)cc1OC,·,-10*,·,·,·
Cc1ccccc1OC(=O)n1c(=S)oc2cc(Cl)ccc21,i,i,-1,10*,i
Cc1ccccc1C(=O)NC1CCN(CC(=O)NCc2ccccc2)CC1,i,i,-2,i,i
CCOc1ccc(NC(=O)CN(C)C(=O)c2c(-c3c(F)cccc3Cl)noc2C)cc1OCC,i,i,3,8*,i
O=[N+]([O-])c1cc(S(=O)(=O)Nc2ccccc2)ccc1NCc1ccccc1,i,i,-4,i,-6.6*
O=C(CCc1ccccc1Cl)Nc1ccc(S(=O)(=O)N2CCOCC2)cc1,i,i,7.0*,i,i
CN(C)S(=O)(=O)c1cccc(NC(=O)c2ccccc2OCc2ccc(F)cc2)c1,i,i,-5,i,-7.3*
O=C(N/N=C/c1cccc(Br)c1)c1ccc(Cn2cc(Br)cn2)o1,i,i,-17,i,-7.5*
CCOC(=O)c1ccc(N/C=C/C(=O)c2ccccc2)cc1,i,i,-6,i,i
CC(C)c1ccc(C(=O)N(c2ccccn2)C(C)c2ccco2)cc1 (stereo unspecified),i,i,-7,i,i
O=C(COC(=O)/C=C/c1ccccc1[N+](=O)[O-])NNC(=O)c1ccc(F)cc1,·,i,·,·,·
CCn1ccnc1CN(C)Cc1c(C(=O)N2C[C@@H](C)O[C@@H](C)C2)nc2ccc(Cl)cn12,i,i,-3,i,i
Cc1ccc(NC(=O)CN2C(=O)S/C(=C\c3cc(Cl)c(OCC(=O)O)c(Cl)c3)C2=O)cc1,i,i,-8,i,i
SMILES,KCNQ1 inh,KCNK3 block,hERG protect,KCNQ1 act,KCNK9 block
O=P(Cc1ccccc1)(c1ccccc1)c1ccccc1,i,i,-7,i,i
COc1ccc(C)cc1NC(=O)C(OC(=O)CNC(=O)c1cc(C)cc(C)c1)c1ccccc1 (stereo unspecified),i,i,-5,i,-8*
O=C(CN1CCOCC1)Nc1ccc(Cl)c(Cl)c1,i,i,5.9*,i,i
CCCCn1c(=O)[nH]c(=O)c2c1nc(Cn1ncc(Cl)c(Cl)c1=O)n2CCC,i,i,-17,11*,i
COc1ccc(Cl)cc1NC(=S)Nc1cccnc1,i,i,-4,i,i
Cn1c(=S)[nH]c2sc3c(c2c1=O)CCC(C(C)(C)C)C3 (stereo unspecified),i,i,57*,80*,i
CCCCn1c(N)c(N(CC(C)C)C(=O)CSCC(=O)Nc2ccc(C)cc2)c(=O)[nH]c1=O,·,i,·,·,·
O=C(c1ccco1)N1CCN(C(=O)c2ccc(COc3ccc4c(c3)CCC4)o2)CC1,i,i,-1,i,-8*
O=C(NC(=S)Nc1ccccc1N1CCOCC1)c1sc2ccccc2c1Cl,i,i,-7,13*,i
CCCCCCNC(=O)CNC(=S)N(Cc1cccs1)C1CCCCC1,7*,i,-3,i,i
COc1cccc(C(=O)Nc2nc(-c3ccccc3)c(-c3ccccc3)o2)c1,i,i,-7,9*,i
Nc1nc(Nc2ccc(Cl)cc2)c(NC=O)c(=O)[nH]1,i,i,-3,i,i
Cc1cc(NC(=O)COC(=O)Cn2c(C)csc2=O)ccc1Br,6*,i,-9,i,i
O=C(C1=C[C@@H](c2ccc(Br)cc2)C[C@@H](OCc2ccc(CO)cc2)O1)N1CCN(Cc2ccccc2)CC1,i,i,-10,i,i
COc1ccc(C(=O)NC(=S)Nc2ccc(CN3CCOCC3)cc2)cc1OC,i,i,-5,i,i
CCn1ncc(Br)c1C(=O)Nc1ccc(-c2ccno2)cc1,i,i,-13,i,i
CCN(C(=O)CSc1nc2ccccc2c(=O)n1-c1ccccc1F)C1CCS(=O)(=O)C1 (stereo unspecified),·,-11*,·,·,·
Cc1cc(N/N=C2\CC(C)CC(C)(C)C2)nc2ccccc12 (stereo unspecified),14*,i,-24,i,i
CCN1c2ccccc2-c2nc3ccccc3n2C1c1ccccn1 (stereo unspecified),i,-10*,-9,i,i
O=C(Nc1nnc(SCCN2CCOCC2)s1)C1CC(=O)N(c2ccccc2)C1 (stereo unspecified),i,i,-6,i,i
O=C(N/N=C/c1c(O)ccc2ccccc12)c1ccc(Br)o1,6*,i,-15,i,i
COc1ccc(Cl)cc1CN1CCN(c2nc(C)cc(C)c2C#N)CC1,i,-9.6*,-12,i,i
ON/C=N/C(=S)Nc1ncc(C(F)(F)F)cc1Cl,i,i,14*,20*,i
